Laboratory results published in PMC4428392 (Anti-Cancer Agents in Medicinal Chemistry, 2014).
Where two headings read alike, the source gives them in different places.

What was measured:
Type in all cases: cell-based, Human
HCT-116 = test: MTT cytotoxicity assay in normoxia and hypoxia, HCT-116; conditions: for IC50: Homo sapiens; for HCR = hypoxic cytotoxicity ratio IC50 (aerobic)/IC50 (hypoxic): HCT-116
Outline: (§1)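 MCF-7 and HCT-116 were grown in DMEM; NCI-H460 in RPMI 1640 plus 10 mM HEPES; all media had 10% FBS, pyruvate and 1.5 g/L bicarbonate. Cells were seeded at 20000/well and grown 24 h at 20% O2, 5% CO2, 37 °C. Serial compound concentrations were then given for 24 h in normoxia, or for 6 h hypoxia (3% O2) followed by 18 h normoxia. MTT was read at 545 nm. IC50 came from linear regression of % inhibition versus log concentration, and HCR = IC50 normoxia/IC50 hypoxia.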

NCI-H460 = test: MTT cytotoxicity assay in normoxia and hypoxia, NCI-H460; conditions: Homo sapiens
Outline: as §1

HCT-116 cells = test: Cell cycle assay by flow cytometry; conditions: data not shown
[1] = test system: co-cultured HUVECs and fibroblasts; test: In vitro tube formation test; conditions: 2 μM, 11 days
Outline: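 HUVECs were co-cultured with fibroblasts for 11 days in basal medium, solvent-control medium (0.2% DMSO), or solvent medium with test compound at 2 or 20 μM. Medium ± compound was renewed every 3 days, and suramin served as the kit positive control. HUVECs were stained with anti-CD31, and tube area, length, joints and paths were measured by image analyzer over 5 fields. Quadruplicate wells; mean ± SEM, n=4.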

[2] = HCT-116, 24 h, read-out: Cytotoxicity (IC50) HCT-116 N
[3] = HCT-116, read-out: Cytotoxicity (IC50) HCT-116 H
[4] = NCI-H460, 24 h, read-out: Cytotoxicity (IC50) NCI-H460 N
[5] = NCI-H460, read-out: Cytotoxicity (IC50) NCI-H460 H
[6] = HCT-116, read-out: Cytotoxicity (IC50), cell kill under hypoxia

| Compound | IC50 (HCT-116; [2]) [µM] | IC50 (HCT-116; [3]) [µM] | IC50 (NCI-H460; [4]) [µM] | IC50 (NCI-H460; [5]) [µM] | effect on HCT-116 cell cycle (G2/M accumulation) (HCT-116 cells) | reduction of areas, lengths, paths and joints of tube formation [1] | HCR = hypoxic cytotoxicity ratio IC50 (aerobic)/IC50 (hypoxic) (HCT-116) | IC50 (HCT-116; [6]) [µM] |
| --- | --- | --- | --- | --- | --- | --- | --- | --- |
| [O-][n+]1nc(NCCCCNc2n[n+]([O-])c3ccccc3[n+]2[O-])nc2ccccc21 [Compound 9c, 3-(4-(1-Oxido-1,2,4-benzotriazin-1-ium-3-yl)aminobutylamino)-1,2,4-benzotriazine-1,4-dioxide] | > 30 | > 30 | > 30 | > 30 |  |  |  |  |
| [O-][n+]1nc(NCCCCCCCCNc2n[n+]([O-])c3ccccc3[n+]2[O-])nc2ccccc21 [Compound 9g, 3-(8-(1-Oxido-1,2,4-benzotriazin-1-ium-3-yl)aminooctylamino)-1,2,4-benzotriazine-1,4-dioxide] | > 30 | > 30 | > 30 | > 30 |  |  |  |  |
| 1,2,4-benzotriazine-1-oxide [Compound 1] |  |  |  |  | invalid |  |  |  |
| NCCCCCCCCNc1n[n+]([O-])c2ccccc2[n+]1[O-] [Compound 8g, N^1-(1,4-Dioxido-1,2,4-benzotriazine-3-yl)-1,8-octanediamine] | 97 ± 8.7 | 44.8 ± 6 | 82.7 ± 20.4 | 45.8 ± 6.1 |  | 31-40% | 2.2 | 44.8 |
| NCCCCCNc1n[n+]([O-])c2ccccc2[n+]1[O-] [Compound 8d, N^1-(1,4-Dioxido-1,2,4-benzotriazine-3-yl)-1,5-pentanediamine] | 93.7 ± 20 | 55.3 ± 7.5 | 101 ± 38.9 | 83.4 ± 33.8 |  |  | 1.7 | 55.3 |
| NCCCCCCNc1n[n+]([O-])c2ccccc2[n+]1[O-] [Compound 8e, N^1-(1,4-Dioxido-1,2,4-benzotriazin-3-yl)-1,6-hexanediamine] | 91.2 ± 16.2 | 62.9 ± 11 | 104 ± 15.1 | 68.7 ± 15.1 |  |  | 1.5 | 62.1 |
| [O-][n+]1nc(NCCCCCCNc2n[n+]([O-])c3ccccc3[n+]2[O-])nc2ccccc21 [Compound 9e, 3-(6-(1-Oxido-1,2,4-benzotriazin-1-ium-3-yl)aminohexylamino)-1,2,4-benzotriazine-1,4-dioxide] | > 30 | > 30 | > 30 | > 30 |  |  |  |  |
